Results taken from article PMC4263960 (Pediatric blood & cancer, 2013).
Where two headings read alike, the source gives them in different places.

Legend:
ALL xenografts = assay: PPTP in vivo testing, ALL xenograft panel summary; design: species or system mice
[1] = system: GBM2 glioblastoma xenograft; assay: PPTP in vivo xenograft testing, GBM2; design: species or system mice
COG-LL-317 cell line = assay: DIMSCAN in vitro cytotoxicity testing, COG-LL-317; format: cell-based
Summary of the method: (§1)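 Test compound incubated with cells of a 24-line pediatric cancer panel for 96 h at 0.1 nM to 1 μM, then assessed by DIMSCAN. Relative IC50 (rIC50) derived per line. Panel comparison value is the panel rIC50 divided by the rIC50 of each cell line.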

CHLA-258 cell line = assay: DIMSCAN in vitro cytotoxicity testing, CHLA-258; format: cell-based
Summary of the method: as §1

CCRF-CEM cell line = assay: DIMSCAN in vitro cytotoxicity testing, CCRF-CEM; format: cell-based; conditions: for IC50: Homo sapiens, CCRF-CEM, 96 h
Summary of the method: as §1

[2] = system: CHLA-79 neuroblastoma xenograft; assay: PPTP in vivo xenograft testing, CHLA-79; design: species or system mice
[3] = system: BT-50 medulloblastoma xenograft; assay: PPTP in vivo xenograft testing, BT-50; design: species or system mice
[4] = intravenous dose of 2 mg/kg; different mouse strain; cited from earlier work
[5] = system: ALL-2 ALL B-precursor xenograft; assay: PPTP in vivo xenograft testing, ALL-2; design: species or system mice
[6] = system: OS-9 osteosarcoma xenograft; assay: PPTP in vivo xenograft testing, OS-9; design: species or system mice
[7] = system: NB-1643 neuroblastoma xenograft; assay: PPTP in vivo xenograft testing, NB-1643; design: species or system mice
Rh30 cell line = assay: DIMSCAN in vitro cytotoxicity testing, Rh30; format: cell-based
Summary of the method: as §1

[8] = system: D645 glioblastoma xenograft; assay: PPTP in vivo xenograft testing, D645; design: species or system mice
[9] = system: NB-EBc1 neuroblastoma xenograft; assay: PPTP in vivo xenograft testing, NB-EBc1; design: species or system mice
[10] = system: Rh36 EMB rhabdomyosarcoma xenograft; assay: PPTP in vivo xenograft testing, Rh36; design: species or system mice
[11] = system: PPTP in vitro cell line panel; assay: DIMSCAN in vitro cytotoxicity testing, panel summary; format: cell-based
NB-1643 cell line = assay: DIMSCAN in vitro cytotoxicity testing, NB-1643; format: cell-based
Summary of the method: as §1

[12] = system: Rh30 ALV rhabdomyosarcoma xenograft; assay: PPTP in vivo xenograft testing, Rh30; design: species or system mice
TC-71 Ewing xenograft = assay: PPTP in vivo xenograft testing, TC-71; design: species or system mice
[13] = Eribulin pharmacokinetics in SCID mice
SK-NEP-1 Ewing xenograft = assay: PPTP in vivo xenograft testing, SK-NEP-1; design: species or system mice
[14] = 1 mg/kg IP Q4Dx3 repeated at Day 21
[15] = NB-1643, 1 mg/kg IP Q4Dx3 repeated at Day 21
[16] = NB-EBc1, 1 mg/kg IP Q4Dx3 repeated at Day 21

## C=C1C[C@@H]2CC[C@@]34C[C@H]5O[C@H]6[C@@H](O3)[C@H]3O[C@H](CC[C@@H]3O[C@H]6[C@H]5O4)CC(=O)C[C@@H]3[C@@H](OC)[C@@H](C[C@H](O)CN)O[C@H]3C[C@H]3O[C@@H](CC[C@@H]1O2)C[C@@H](C)C3=C [Eribulin]
ALL xenografts; ALL panel
  xenografts with CR or MCR: All eight
  xenografts with high EFS T/C activity: six of eight
ALL xenografts; evaluable ALL xenografts, 1.5 mg/kg
  xenografts with significant difference in EFS distribution compared to control: 8 of 8
[1]; 1 mg/kg IP
  EFS activity: High (High activity requires: (a) an EFS T/C >2; (b) a significant difference in EFS distributions, and (c) a net reduction in median tumor volume for animals in the treated group at the end of treatment as compared to at treatment initiation)
  Response activity: High (A high level of activity is indicated by a score of 6 or more)
  T/C volume activity: Low (Low activity = T/C >0.45)
[1]; [14]
  EFS T/C: >3.5
  Median final RTV (CD45%): 0.6
[1]; 1 mg/kg IP, Day 21 or earlier
  Tumor volume T/C: 1.00
COG-LL-317 cell line; 96 h, read-out: rIC50
  IC50: < 100 pM
COG-LL-317 cell line; COG-LL-317
  Panel rIC50/Line rIC50: >2.74
  Relative in/out%: −99%
  Ymin % (observed): 0.03%
CHLA-258 cell line; 96 h, read-out: rIC50
  IC50: 500 pM
CHLA-258 cell line; CHLA-258
  Panel rIC50/Line rIC50: 0.54
  Relative in/out%: −84%
  Ymin % (observed): 6.29%
CCRF-CEM cell line; CCRF-CEM (1)
  Panel rIC50/Line rIC50: 0.17
  Relative in/out%: −100%
  Ymin % (observed): 0.01%
CCRF-CEM cell line; CCRF-CEM (2)
  Panel rIC50/Line rIC50: 0.14
  Relative in/out%: −100%
  Ymin % (observed): 0.02%
CCRF-CEM cell line; read-out: rIC50, CCRF-CEM (1) ALL
  IC50: 1620 pM
CCRF-CEM cell line; read-out: rIC50, CCRF-CEM (2) ALL
  IC50: 1880 pM
[2]; 1 mg/kg IP
  EFS activity: Low (Low activity = EFS T/C <2)
  Response activity: Int (intermediate activity by a score of ≥2 but <6)
  T/C volume activity: Low (Low activity = T/C >0.45)
[2]; [14]
  EFS T/C: 1.9
  Median final RTV (CD45%): >4
  Time to event: 13.0
[2]; 1 mg/kg IP, Day 21 or earlier
  Tumor volume T/C: 0.71
[3]; 1 mg/kg IP
  Response activity: Low (low activity by a score of <2)
  T/C volume activity: Low (Low activity = T/C >0.45)
[3]; [14]
  EFS T/C: >1.1
  Median final RTV (CD45%): >4
[3]; 1 mg/kg IP, Day 21 or earlier
  Tumor volume T/C: 0.78
[4]
  AUC: 1,132 ng hour/ml
[5]; 1.5 mg/kg IP
  EFS activity: High (High activity requires: (a) an EFS T/C >2; (b) a significant difference in EFS distributions, and (c) a net reduction in median tumor volume for animals in the treated group at the end of treatment as compared to at treatment initiation)
  Response activity: High (A high level of activity is indicated by a score of 6 or more)
[5]; 1.5 mg/kg IP Q4Dx3 repeated at Day 21
  EFS T/C: >2.8
[5]; CD45%, 1.5 mg/kg IP
  Median final RTV (CD45%): 0.0%
[6]; 1 mg/kg IP
  EFS activity: Low (Low activity = EFS T/C <2)
  Response activity: Low (low activity by a score of <2)
  T/C volume activity: Low (Low activity = T/C >0.45)
[6]; [14]
  EFS T/C: 1.4
  Median final RTV (CD45%): >4
  Time to event: 26.3
[6]; 1 mg/kg IP, Day 21 or earlier
  Tumor volume T/C: 0.61
[7]; NB-1643, 1 mg/kg IP
  EFS activity: High (High activity requires: (a) an EFS T/C >2; (b) a significant difference in EFS distributions, and (c) a net reduction in median tumor volume for animals in the treated group at the end of treatment as compared to at treatment initiation)
  Response activity: High (A high level of activity is indicated by a score of 6 or more)
  T/C volume activity: High (High activity = T/C ≤0.15)
[7]; [15]
  EFS T/C: >4.7
  Median final RTV (CD45%): 0.6
[7]; NB-1643, 1 mg/kg IP, Day 21 or earlier
  Tumor volume T/C: 0.01
[7]; NB-1643 neuroblastoma xenograft
  objective response: achieved an objective response
Rh30 cell line; Rh30
  Panel rIC50/Line rIC50: 2.47
  Relative in/out%: −23%
  Ymin % (observed): 12.75%
Rh30 cell line; Rh30, 96 h, read-out: rIC50
  IC50: 110 pM
[8]; 1 mg/kg IP
  EFS activity: Int (Intermediate activity = criteria (a) and (b) above, but not having a net reduction in median tumor volume for treated animals at the end of the study)
  Response activity: High (A high level of activity is indicated by a score of 6 or more)
  T/C volume activity: High (High activity = T/C ≤0.15)
[8]; [14]
  EFS T/C: >7.1
  Median final RTV (CD45%): 3.8
[8]; 1 mg/kg IP, Day 21 or earlier
  Tumor volume T/C: 0.07
[9]; NB-EBc1, 1 mg/kg IP
  EFS activity: Low (Low activity = EFS T/C <2)
  Response activity: Low (low activity by a score of <2)
  T/C volume activity: Low (Low activity = T/C >0.45)
[9]; [16]
  EFS T/C: 1.1
  Median final RTV (CD45%): >4
  Time to event: 4.5
[9]; NB-EBc1, 1 mg/kg IP, Day 21 or earlier
  Tumor volume T/C: 0.82
[9]; NB-EBc1 neuroblastoma xenograft
  objective response: not responsive
[10]; 1 mg/kg IP
  EFS activity: High (High activity requires: (a) an EFS T/C >2; (b) a significant difference in EFS distributions, and (c) a net reduction in median tumor volume for animals in the treated group at the end of treatment as compared to at treatment initiation)
  Response activity: High (A high level of activity is indicated by a score of 6 or more)
  T/C volume activity: High (High activity = T/C ≤0.15)
[10]; [14]
  EFS T/C: >6.3
  Median final RTV (CD45%): 0.0
[10]; 1 mg/kg IP, Day 21 or earlier
  Tumor volume T/C: 0.10
[11]; maximum of PPTP cell lines
  Panel rIC50/Line rIC50, maximum: >2.74
  Relative in/out%, maximum: −18%
  Ymin % (observed), maximum: 20.92%
[11]; median of PPTP cell lines
  Panel rIC50/Line rIC50, median: 1.20
  Relative in/out%, median: −89%
  Ymin % (observed), median: 1.79%
[11]; minimum of PPTP cell lines
  Panel rIC50/Line rIC50, minimum: 0.02
  Relative in/out%, minimum: −100%
  Ymin % (observed), minimum: 0.00%
[11]; read-out: rIC50, maximum, maximum of PPTP cell lines
  IC50: 14800 pM
[11]; read-out: rIC50, median, median of PPTP cell lines
  IC50: 270 pM
[11]; read-out: rIC50, minimum, minimum of PPTP cell lines
  IC50: < 100 pM
[11]; read-out: rIC50, most sensitive cell lines, lymphoid origin (three ALL, one ALCL, one NHL)
  IC50: < 100 pM
[11]; read-out: rIC50, other (non-neuroblastoma) PPTP cell lines
  IC50: 140 pM
[11]; read-out: relative IC50 (rIC50), range, range over the PPTP cell lines
  IC50: 100 to 14800 pM
NB-1643 cell line; NB-1643
  Panel rIC50/Line rIC50: 0.57
  Relative in/out%: −97%
  Ymin % (observed): 0.53%
NB-1643 cell line; NB-1643, 96 h, read-out: rIC50
  IC50: 470 pM
[12]; 1 mg/kg IP
  EFS activity: High (High activity requires: (a) an EFS T/C >2; (b) a significant difference in EFS distributions, and (c) a net reduction in median tumor volume for animals in the treated group at the end of treatment as compared to at treatment initiation)
  Response activity: High (A high level of activity is indicated by a score of 6 or more)
  T/C volume activity: High (High activity = T/C ≤0.15)
[12]; [14]
  EFS T/C: >3.8
  Median final RTV (CD45%): 0.0
[12]; 1 mg/kg IP, Day 21 or earlier
  Tumor volume T/C: 0.06
TC-71 Ewing xenograft; 1 mg/kg IP
  Response activity: High (A high level of activity is indicated by a score of 6 or more)
  T/C volume activity: Int (Intermediate activity = T/C ≤0.45 but >0.15)
TC-71 Ewing xenograft; [14]
  EFS T/C: >1.5
  Median final RTV (CD45%): 2.3
TC-71 Ewing xenograft; 1 mg/kg IP, Day 21 or earlier
  Tumor volume T/C: 0.19
[13]; 1 mg/kg dose, SCID mice
  AUC (area under the plasma drug concentration-time curve): 658 ng·h/mL
[13]; preclinical setting, three doses of 1 mg/kg per course
  AUC per course of treatment: 1,974 ng hour/ml
SK-NEP-1 Ewing xenograft; 1 mg/kg IP
  EFS activity: High (High activity requires: (a) an EFS T/C >2; (b) a significant difference in EFS distributions, and (c) a net reduction in median tumor volume for animals in the treated group at the end of treatment as compared to at treatment initiation)
  Response activity: High (A high level of activity is indicated by a score of 6 or more)
  T/C volume activity: High (High activity = T/C ≤0.15)
SK-NEP-1 Ewing xenograft; [14]
  EFS T/C: >4.3
  Median final RTV (CD45%): 0.0
SK-NEP-1 Ewing xenograft; 1 mg/kg IP, Day 21 or earlier
  Tumor volume T/C: 0.00
